Measurements taken from ChEMBL document CHEMBL2203053, “DNA binding acridine-thiazolidinone agents affecting intracellular glutathione” (Bioorg Med Chem, 2012).
Values belong to the compound of their own block, whether it stands above or below them. Calls of active or inactive are those of the source. No cut-off for these calls is given here.

Columns and labels:
HL-60 [1] = assay: Drug uptake in human HL60 cells at 5 uM after 4 hrs by Hoechst staining based fluorescence microscopy; assay type: ADME, cell-based; settings: hl-60, 4 h
Summary of the method: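 HL-60 cells were exposed to 5 µM for 4 h at 37 °C, 5% CO₂, then washed in PBS. Intrinsic blue fluorescence was viewed by optical and fluorescence microscopy. Untreated control cells were stained with Hoechst 33342 (10 µM, 10 min).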

Nucleic Acid [2] = assay: Ratio of daunomycin K to compound K for calf thymus DNA by spectrofluorimetry based McGhee von Hippel method; assay type: nucleic-acid assay; settings: Bos taurus
HL-60 [3] = assay: Cytotoxicity against human HL60 cells after 72 hrs using trypan blue exclusion staining by DCC method; assay type: functional, cell-based; settings: HL-60, 72 h
Summary of the method: (§1)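 For trypan blue dye-exclusion direct cell counting, HL-60 cells were seeded at 1 × 10⁵ cells/mL. Compound at 0–10 µM, or 1% DMSO control, was added after 24 h. Viable counts were taken after 24, 48 and 72 h. IC50 (50% inhibition of viability) came from growth curves, as mean ± S.D., n = 3.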

Nucleic Acid [4] = assay: Ratio of proflavine K to compound K for calf thymus DNA by spectrofluorimetry based McGhee von Hippel method; assay type: nucleic-acid assay; settings: Bos taurus
HL-60 [5] = assay: Cytotoxicity against human HL60 cells after 48 hrs using trypan blue exclusion staining by DCC method; assay type: functional, cell-based; settings: HL-60, 48 h; summary of the method: as §1
HL-60 [6] = assay: Decrease in intracellular glutathione level in human HL60 cells at 2 uM after 24 hrs by spectrophotometric analysis; assay type: functional, cell-based
HL-60 [7] = assay: Cytotoxicity against human HL60 cells after 72 hrs by MTT assay; assay type: functional, cell-based; settings: HL-60, 72 h
Summary of the method: (§2)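 HL-60, L1210 and A2780 cells were grown in RPMI 1640 with 10% FBS, penicillin and streptomycin at 37 °C, 5% CO₂; HL-60 and A2780 medium also had 2 mM glutamine. Cells were exposed to 0–30 µM for 48 or 72 h. Viability was read by MTT microculture tetrazolium assay and IC50 was determined.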

L1210 [8] = assay: Cytotoxicity against mouse L1210 cells after 48 hrs by MTT assay; assay type: functional, cell-based; settings: L1210, 48 h; summary of the method: as §2
HL-60 [9] = assay: Cytotoxicity against human HL60 cells after 48 hrs by MTT assay; assay type: functional, cell-based; settings: HL-60, 48 h; summary of the method: as §2
Nucleic Acid [10] = assay: Binding affinity to calf thymus DNA assessed as binding constant by spectrofluorimetry based McGhee von Hippel method; assay type: nucleic-acid assay; settings: Bos taurus
Summary of the method: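 Fluorescence titration used compound at 26.7 µM in 0.01 M Tris buffer (pH 7.4, 24 °C). ctDNA was added stepwise from 0 to 32 µM bp at 2 µM intervals until spectra stopped changing. Excitation was 384 nm and emission was read at 410–470 nm. Binding constant K was derived by the McGhee–von Hippel method from Scatchard plot data.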

A2780 [11] = assay: Drug uptake in human A2780 cells at 5 uM after 4 hrs by Hoechst staining based fluorescence microscopy; assay type: ADME, cell-based; settings: a2780, 4 h
Nucleic Acid [12] = assay: Binding affinity to calf thymus DNA assessed as hypochromicity at 25 uM by UV-visible spectrophotometry; assay type: nucleic-acid assay; settings: Bos taurus
Summary of the method: (§3)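 Absorption spectra were taken in 0.01 M Tris buffer, pH 7.4. Compounds were diluted from DMSO stock to a final 25 µM. Sonicated calf thymus DNA in TE buffer was added at 0–30 µM bp, with concentration set by A260. Shift of λmax (free vs bound) and % hypochromicity were recorded.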

HL-60 [13] = assay: Cytotoxicity against BSO pretreated human HL60 cells assessed as cell viability at 3 uM treated 6 hrs after BSO addition measured after 48 hrs by trypan blue exclusion assay; assay type: functional, cell-based
Summary of the method: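 HL-60 cells were pretreated 6 h with L-buthionine-sulfoximine (10 µM), then exposed to 1.5, 3.0 or 1.0 µM compound for 48 h. Viable cells were counted by trypan blue staining and expressed as percentage of all cells.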

HL-60 [14] = assay: Decrease in intracellular glutathione level in human HL60 cells at 2 uM after 2 hrs by spectrophotometric analysis; assay type: functional, cell-based
Nucleic Acid [15] = assay: Ratio of acridine orange K to compound K for calf thymus DNA by spectrofluorimetry based McGhee von Hippel method; assay type: nucleic-acid assay; settings: Bos taurus
A2780 [16] = assay: Cytotoxicity against human A2780 cells after 48 hrs by MTT assay; assay type: functional, cell-based; settings: A2780, 48 h; summary of the method: as §2
Nucleic Acid [17] = assay: Binding affinity to calf thymus DNA assessed as bathochromic shift at 25 uM by UV-visible spectrophotometry; assay type: nucleic-acid assay; settings: Bos taurus; summary of the method: as §3
HL-60 [18] = assay: Induction of necrosis in human HL60 cells assessed as cell shrinking at 5 uM after 24 hrs by propidium iodide staining based fluorescence microscopy; assay type: functional
L1210 [19] = assay: Cytotoxicity against mouse L1210 cells after 72 hrs by MTT assay; assay type: functional, cell-based; settings: L1210, 72 h; summary of the method: as §2
A2780 [20] = assay: Cytotoxicity against human A2780 cells after 72 hrs by MTT assay; assay type: functional, cell-based; settings: A2780, 72 h; summary of the method: as §2
Nucleic Acid [21] = assay: Binding affinity to calf thymus DNA assessed as melting temperature at 5 uM at pH 7.1 by thermal denaturation assay; assay type: nucleic-acid assay; settings: Bos taurus

Drug uptake (HL-60 [1]): Active
Ratio (Nucleic Acid [2]): 10
Ratio (Nucleic Acid [4]): 10
K (Nucleic Acid [10]): 1.37 ×10⁶ /M
Drug uptake (A2780 [11]): Active
Activity (Nucleic Acid [12]): 31.2%
Ratio (Nucleic Acid [15]): 10
Activity (Nucleic Acid [17]): Active
Tm (Nucleic Acid [21]): 74 °C
Structure (SMILES): COC(=O)/C=C1\S/C(=N\c2c3ccccc3nc3ccccc23)N(C(C)(C)C)C1=O
IC50 (HL-60 [3]): 2.8 µM
IC50 (HL-60 [5]): 3.5 µM
Activity (HL-60 [6]): inactive
IC50 (HL-60 [7]): 3.7 µM
IC50 (L1210 [8]): 17.9 µM
IC50 (HL-60 [9]): 5.4 µM
Activity (HL-60 [13]): Active
Activity (HL-60 [14]): Active
IC50 (A2780 [16]): > 30 µM
Activity (HL-60 [18]): Active
IC50 (L1210 [19]): 20.9 µM
IC50 (A2780 [20]): 23.7 µM

K (Nucleic Acid [10]): 3.19 ×10⁵ /M
Structure (SMILES): CN(C)c1ccc2cc3ccc(N(C)C)cc3nc2c1
